Results as given in ChEMBL document CHEMBL4732105, “First orally bioavailable prodrug of proteolysis targeting chimera (PROTAC) degrades cyclin-dependent kinases 2/4/6 in vivo” (Eur J Med Chem, 2021).
One block for each compound: values may come before it. Active and inactive are the calls of the source. The rule behind the calls is not given here.

Columns and labels:
B16-F10 [1] = assay: Cytotoxicity against mouse B16F10 cells assessed as reduction in cell viability after 72 hrs by MTT assay; assay type: functional, cell-based; conditions: B16-F10, 72 h
In short: (§1)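 Cells exposed to compound for 72 h and viability read by MTT; IC50 from three independent experiments.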

A-375 = assay: Cytotoxicity against human A375 cells assessed as reduction in cell viability after 72 hrs by MTT assay; assay type: functional, cell-based; conditions: A-375, 72 h; in short: as §1
CDK6/cyclin D3 = CDK6/cyclin D3 (Homo sapiens, UniProt Q00534); assay: Inhibition of CDK6/Cyclin D (unknown origin); assay type: protein-complex assay
[2] = biological target: Cyclin-dependent kinase 4/cyclin D1 (Homo sapiens, UniProt P11802); assay: Inhibition of CDK4/cyclin D1 (unknown origin); assay type: protein-complex assay
[3] = biological target: Cyclin-dependent kinase 2/cyclin E1 (Homo sapiens, UniProt P24941); assay: Inhibition of CDK2/Cyclin E (unknown origin); assay type: protein-complex assay
[4] = Toxicity in mouse C57BL/6J mouse xenografted with B16F10 cells assessed as effect on body weight at 200 mg/kg, po measured after 15 days; assay type: organism-based; conditions: in vivo, 360 h, time 15 day
In short: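 C57BL/6J mice injected […] with B16F10 cells and given compound orally. Tumor volume and body weight monitored, and tumors weighed on day 15. Mean ± SD, n = 6.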

B16-F10 [5] = assay: Antitumor activity against mouse B16F10 cells xenografted in C57BL/6J mouse assessed as supression in tumor size at 200 mg/kg, po measured after 15 days; assay type: functional, organism-based; conditions: time 15.0 day
In short: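 C57BL/6J mice given B16F10 cells […], then dosed orally versus vehicle. Tumor volume and body weight monitored; tumors weighed on day 15 (n = 6). Tumor tissue (n = 5) immunostained for CDK2/4/6.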

[6] = AUC (0 to 12 hrs) in Sprague-Dawley rat at 10 mg/kg, iv; assay type: ADME, organism-based; design: time < 12 hr, route intravenous, dose 10 mg/kg; conditions: in vivo
[7] = Oral bioavailability in Sprague-Dawley rat at 200 mg/kg; assay type: ADME, organism-based; conditions: in vivo
In short: (§2)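 SD rats, n = 3, single dose of prodrug: IV by tail vein at 10 mg/Kg, or PO at 200 mg/Kg. Plasma levels of prodrug and released active degrader followed over 0–12 h. Parameters derived by a non-compartmental model.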

[8] = AUC (0 to 12 hrs) in Sprague-Dawley rat at 200 mg/kg, po; assay type: ADME, organism-based; design: time < 12 hr, route oral, dose 200 mg/kg; conditions: in vivo
In short: (§3)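 Single oral dose of 200 mg/Kg to SD rats (n = 3). Prodrug and released active degrader quantified in plasma over 0–12 h; Cmax, Tmax and AUC0-12 derived by non-compartmental model.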

[9] = Cmax in Sprague-Dawley rat at 200 mg/kg, po; assay type: ADME, organism-based; design: route oral, dose 200 mg/kg; conditions: in vivo; in short: as §3
[10] = Cmax in Sprague-Dawley rat at 10 mg/kg, iv; assay type: ADME, organism-based; design: route intravenous, dose 10 mg/kg; conditions: in vivo
[11] = Tmax in Sprague-Dawley rat at 200 mg/kg, po; assay type: ADME, organism-based; conditions: in vivo; in short: as §2

Sequence of CDK6/cyclin D3 (P30281 whole entry): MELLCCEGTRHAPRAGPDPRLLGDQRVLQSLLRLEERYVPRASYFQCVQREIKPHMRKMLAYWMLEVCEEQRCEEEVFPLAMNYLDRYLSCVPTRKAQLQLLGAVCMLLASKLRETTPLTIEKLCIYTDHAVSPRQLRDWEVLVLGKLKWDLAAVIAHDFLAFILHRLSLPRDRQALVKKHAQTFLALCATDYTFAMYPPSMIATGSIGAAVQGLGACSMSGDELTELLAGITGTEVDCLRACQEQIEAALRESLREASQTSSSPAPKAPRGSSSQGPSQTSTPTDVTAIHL
Sequence of CDK6/cyclin D3 (Q00534 whole entry): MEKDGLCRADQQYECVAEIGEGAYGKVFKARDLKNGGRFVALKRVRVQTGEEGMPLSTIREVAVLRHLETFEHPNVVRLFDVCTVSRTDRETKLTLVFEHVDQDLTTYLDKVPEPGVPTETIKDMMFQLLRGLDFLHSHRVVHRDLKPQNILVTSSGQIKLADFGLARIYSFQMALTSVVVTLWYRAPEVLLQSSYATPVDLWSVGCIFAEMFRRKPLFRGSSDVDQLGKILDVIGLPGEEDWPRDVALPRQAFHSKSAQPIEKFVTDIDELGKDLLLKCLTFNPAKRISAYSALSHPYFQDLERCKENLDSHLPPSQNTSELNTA
Sequence of Cyclin-dependent kinase 4/cyclin D1 (P11802 whole entry): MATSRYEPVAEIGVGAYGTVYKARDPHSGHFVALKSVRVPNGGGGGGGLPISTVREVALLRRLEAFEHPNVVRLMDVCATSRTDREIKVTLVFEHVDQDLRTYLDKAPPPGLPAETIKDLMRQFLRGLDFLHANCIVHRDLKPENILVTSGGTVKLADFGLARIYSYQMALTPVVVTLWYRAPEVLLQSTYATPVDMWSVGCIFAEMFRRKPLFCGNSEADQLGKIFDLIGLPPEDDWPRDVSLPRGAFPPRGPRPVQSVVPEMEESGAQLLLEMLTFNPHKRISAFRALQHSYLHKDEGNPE
Sequence of Cyclin-dependent kinase 4/cyclin D1 (P24385 whole entry, further chain): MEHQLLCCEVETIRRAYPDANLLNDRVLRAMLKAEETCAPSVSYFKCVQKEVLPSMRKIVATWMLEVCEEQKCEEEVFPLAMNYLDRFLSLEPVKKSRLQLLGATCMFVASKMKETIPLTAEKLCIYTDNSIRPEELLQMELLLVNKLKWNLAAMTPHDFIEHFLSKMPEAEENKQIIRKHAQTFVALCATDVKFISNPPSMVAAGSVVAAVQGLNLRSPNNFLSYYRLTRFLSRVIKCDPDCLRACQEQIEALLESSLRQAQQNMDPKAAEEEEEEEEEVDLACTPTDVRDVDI

Compound: CN(C)C(=O)c1cc2cnc(Nc3ccc(N4CCNCC4)cn3)nc2n1C1CCCC1 [RIBOCICLIB]
IC50 (B16-F10 [1]): > 10000 nM | IC50 (A-375): > 10000 nM

Compound: Nc1cccc2c1C(=O)N(C1CCC(=O)NC1=O)C2=O (stereo not given) [POMALIDOMIDE]
IC50 (B16-F10 [1]): > 10000 nM | IC50 (A-375): > 10000 nM

IC50 (CDK6/cyclin D3): 101 nM | IC50 [2]: 112 nM | IC50 [3]: 390 nM
Compound: COC(=O)c1ccc(Nc2ncc3cc(C(=O)N(C)C)n(C4CCCC4)c3n2)cc1

AUC [6]: 95.7 µg·h/mL | bioavailability [7]: 68% | AUC [8]: 2810 µg·h/mL | Cmax [9]: 2260 µg/mL | Cmax [10]: 111 µg/mL | Tmax [11]: 15 min
Compound: CN(C)C(=O)c1cc2cnc(Nc3ccc(C(=O)NCCCCCCNc4cccc5c4C(=O)N(C4CCC(=O)N(COC(=O)C(C)(C)C)C4=O)C5=O)cc3)nc2n1C1CCCC1 (stereo not given)
Activity [4]: Non-Toxic | Activity (B16-F10 [5]): Active
